Where two headings read alike, the source gives them in different places.
Tests used:
[1] = target: T1, Escherichia coli GUS (EcGUS) (Escherichia coli, UniProt P05804); experiment: EcGUS inhibition assay; type: biochemical; settings: for inhibition at 100 µM: read-out: percentage inhibition rate of EcGUS; for percentage inhibition rate of EcGUS: compounds at 100 μM, pNPG as substrate
[2] = target: T1, Escherichia coli GUS (EcGUS); experiment: Inhibition kinetics; type: biochemical; settings: pNPG as substrate; for type of inhibition of EcGUS: Lineweaver-Burk plot
Method in brief: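 Recombinant EcGUS was expressed in E. coli BL21(DE3) carrying pET28a-EcGUS. The enzyme hydrolysed pNPG, and activity was read as para-nitrophenyl released. Test compound stocks were 10 mM in DMSO. pNPG and inhibitor concentrations were varied. Inhibition type came from where the regression lines intercept on Lineweaver-Burk plots, and Ki was then calculated. Runs were in triplicate, repeated twice, reported as mean ± SD.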

[3] = read-out: IC50 against EcGUS, pNPG 250 µM, PBS pH 7.4, 37 °C, 30 min

T1 sequence (P05804 whole entry): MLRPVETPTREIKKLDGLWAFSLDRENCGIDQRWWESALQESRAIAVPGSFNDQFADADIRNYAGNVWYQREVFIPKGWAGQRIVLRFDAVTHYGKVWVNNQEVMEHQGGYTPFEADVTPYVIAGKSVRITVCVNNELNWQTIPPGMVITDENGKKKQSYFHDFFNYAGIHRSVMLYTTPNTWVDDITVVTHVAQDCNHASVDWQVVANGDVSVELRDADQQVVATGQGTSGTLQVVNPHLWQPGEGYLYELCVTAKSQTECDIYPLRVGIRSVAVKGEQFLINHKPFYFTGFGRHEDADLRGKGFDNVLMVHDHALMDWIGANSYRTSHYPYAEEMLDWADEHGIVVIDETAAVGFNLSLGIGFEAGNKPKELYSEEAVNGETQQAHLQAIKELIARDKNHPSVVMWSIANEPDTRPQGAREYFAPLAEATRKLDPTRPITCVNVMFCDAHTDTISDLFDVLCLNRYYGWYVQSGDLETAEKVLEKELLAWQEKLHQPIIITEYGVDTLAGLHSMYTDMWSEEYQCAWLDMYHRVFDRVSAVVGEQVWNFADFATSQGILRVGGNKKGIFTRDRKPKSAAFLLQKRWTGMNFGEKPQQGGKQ

**Q.** What does the source list for `C[C@@H]1O[C@@H](O[C@@H]2[C@@H](O)[C@H](OCCc3ccc(O)c(O)c3)O[C@H](COC(=O)/C=C/c3ccc(O)c(O)c3)[C@H]2O)[C@H](O)[C@H](O)[C@H]1O` [isoacteoside]?
**A.** IC50 [1]: 8.8 µM; inhibition at 100 µM [1]: 77%; type of inhibition of EcGUS [2]: mixed-type

**Q.** Which IC50 [1, 3] does the source give for `C[C@@H]1O[C@@H](OC[C@H]2O[C@@H](OCCc3ccc(O)c(O)c3)[C@H](OC(=O)/C=C/c3ccc(O)c(O)c3)[C@@H](O)[C@@H]2O)[C@H](O)[C@H](O)[C@H]1O` [forsythoside H] here?
**A.** 22.2 µM

**Q.** What does the source list for `C[C@@H]1O[C@@H](O[C@@H]2[C@@H](O)[C@H](OCCc3ccc(O)c(O)c3)O[C@H](CO)[C@H]2OC(=O)/C=C/c2ccc(O)c(O)c2)[C@H](O)[C@H](O)[C@H]1O` [acteoside]?
**A.** IC50 [1]: 3.2 µM; inhibition at 100 µM [1]: 88 ± 2.2%; type of inhibition of EcGUS [2]: mixed-type

**Q.** What does the source list for `CCOC(=O)/C=C/c1ccc(O)c(O)c1` [CAEE, caffeic acid ethyl ester]?
**A.** percentage inhibition rate of EcGUS [1]: 97.1 ± 0.2%; IC50 [1, 3]: 7 µM; type of inhibition of EcGUS [2]: competitive; Ki ([2]; read-out: Ki (inhibition constant) against EcGUS): 2.7 µM

**Q.** Which “type of inhibition of EcGUS” value [2] does the source give for acetylacteoside here?
**A.** mixed-type

**Q.** What does the source list for `C[C@@H]1O[C@@H](OC[C@H]2O[C@@H](OCCc3ccc(O)c(O)c3)[C@H](O)[C@@H](OC(=O)/C=C/c3ccc(O)c(O)c3)[C@@H]2O)[C@H](O)[C@H](O)[C@H]1O` [isoforsythiaside]?
**A.** IC50 [1, 3]: 7.6 µM; type of inhibition of EcGUS [2]: mixed-type

**Q.** For `COc1ccc(CCO[C@@H]2O[C@H](CO)[C@@H](OC(=O)/C=C/c3ccc(O)c(OC)c3)[C@H](O[C@@H]3O[C@@H](C)[C@H](O)[C@@H](O)[C@H]3O)[C@H]2O)cc1O` [martynoside], which IC50 [1, 3] is on record?
**A.** 14.3 µM

**Q.** And the “type of inhibition of EcGUS” value [2]?
**A.** mixed-type

**Q.** Which “percentage inhibition rate of EcGUS” value [1] does the source give for `O=C(O)[C@@H](O)[C@H]1OC(=O)[C@H](O)[C@H]1O` [DSL, D-glucaric acid-1,4-lactone, reference compound] here?
**A.** 48.7 ± 1.2%

**Q.** And the IC50 [1, 3]?
**A.** 67.1 µM

**Q.** Which IC50 [1, 3] does the source give for `COc1ccc(CCO[C@@H]2O[C@H](CO[C@@H]3OC[C@H](O)[C@H](O)[C@H]3O)[C@@H](OC(=O)/C=C/c3ccc(O)c(OC)c3)[C@H](O[C@@H]3O[C@@H](C)[C@H](O)[C@@H](O)[C@H]3O)[C@H]2O)cc1O` [angoroside C] here?
**A.** > 100 µM

Reference: publication PMC7717682 (Journal of Enzyme Inhibition and Medicinal Chemistry, 2020)
